The test system of data set [1] is MCF10dcis.com (DCIS) cells. Put plainly: Copper accumulation in breast cancer cells measured by ICP-OES. The class given is cell-based, human. The following applies: for increase of intracellular copper level: compound-copper mixture; for difference in ability to accumulate cellular copper versus inactive analogs: 10 μM CuCl2 mixtures, 1 h (8-OHQ vs 2, 3) or 8 hrs (CQ vs 5, 6).

Data set [2] can be described thus: Parallel artificial membrane permeability assay. As to conditions: PAMPA. Format: in vitro ADME. The gist of the method: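 Test compound was supplied as a 10 mM DMSO stock and diluted 200-fold in pH 7.4 buffer. It was placed in the donor wells under an artificial lipid membrane filter plate holding pH 7.4 acceptor sink buffer. Plates were incubated 0.5 h at room temperature, with each well magnetically stirred. Donor and acceptor concentrations were measured by UV plate spectrometry in an automated workflow.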

Data set [3] in a line: Caco-2 permeability assay. The following applies: human; for efflux ratio at 2 h, 50 μmol/L: Caco-2, pH 7.4; for Papp at 2 h, 50 μmol/L: 2 hrs at 37°C. The class given is in vitro ADME. In short, it runs like this:
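Caco-2 cells were grown in MEM with 20% FBS at 37 °C and 5% CO2. They were seeded on transwell inserts at 0.165×10^5 cells/insert and cultured 21 days in 10% FBS MEM, with monolayer integrity checked by TEER. Monolayers were washed in HBSS/HEPES (10 mM, pH 7.4). Test compound (50 μmol/L) was added apically or basolaterally and incubated 2 h at 37 °C. The receiver side was quantified by UPLC/MS. Papp = dQ/dt×1/AC0, and efflux ratio = B→A/A→B.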

Data set [4] is described as follows: Cu-ligand binding by UV-vis titration. The class given is physicochemical. As to conditions: UV-vis titration with CuCl2 in methanol; 0.1 mM compound.
The test system of the next data set is breast cancer DCIS cells. Nature of the data set: Cell proliferation assay. The class given is cell-based, human. As to conditions: for toxicity of compound alone: DCIS cells, compound without copper, 24 h, MTT. In short, it runs like this:
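DCIS human breast cancer cells were kept in DMEM/F12 with 5% horse serum, bicarbonate, 10 mM HEPES and antibiotics at 37 °C, 5% CO2. They were grown to 70–80% confluency, then given test compound alone or premixed with CuCl2 at various concentrations for 24 h at 37 °C. Medium was removed before the MTT read-out. Viability is expressed as percent of DMSO-treated cells (mean±SD, n=4).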

The mark [5] stands for this setting: Caco-2, pH 7.4, CaCo2 Papp A/B, apical to basolateral.
The mark [6] stands for this setting: Caco-2, pH 7.4, Caco2 Papp B/A, basolateral to apical.

By Papp is commonly meant a coefficient for how fast a substance crosses the barrier. A higher Papp goes with ready permeation. The efflux ratio is the permeability from basolateral to apical divided by that in the opposite direction, in the common usage. As for `COc1ccc(Cl)c2cccnc12` [Compound 6, 5-chloro-8-methoxyquinoline], the “increase of intracellular copper level” value in data set [1] is given as “did not change the accumulation of intracellular copper”. Also, the Papp at 0.5 hr, 50 µM in data set [2] was 308 ± 49 nm/s. For the same compound, the efflux ratio at 2 h, 50 μmol/L in data set [3] is 0.7. Also, the apparent permeability (Papp) at 2 h, 50 μmol/L in data set [3] (setting [5]) came out at 604 ± 24 nm/s; in data set [3] (setting [6]), 413 ± 27 nm/s. Moreover, in data set [4], the “formation of copper complex” value is on record as “could not form complexes with copper”.

Regarding `CCOc1cccc2cccnc12` [Compound 3, 8-ethoxyquinoline], the “increase of intracellular copper level” value in data set [1] is on record as “did not change the accumulation of intracellular copper”. In data set [2], this compound showed a Papp at 0.5 hr, 50 µM of 726 ± 248 nm/s. Moreover, the efflux ratio at 2 h, 50 μmol/L in data set [3] came to 0.5. The Papp at 2 h, 50 μmol/L in data set [3] (setting [5]) was 207 ± 146 nm/s; in data set [3] (setting [6]), 94 ± 25 nm/s. Further, the “formation of copper complex” value in data set [4] is given as “could not form complexes with copper”.

As to `Oc1cccc2cccnc12` [Compound 1, 8-hydroxyquinoline, reference compound], the “difference in ability to accumulate cellular copper versus inactive analogs” value in data set [1] is recorded as “at least 100 fold”. In addition, the “increase of intracellular copper level” value in data set [1] was found to be 135 fold. Further, the entries for the “toxicity of compound alone” value in the data set with breast cancer DCIS cells and in the data set on breast cancer DCIS cells (listed as 8-OHQ) were “some toxicity” and “much less or no toxicity”, respectively. The Papp at 0.5 hr, 50 µM in data set [2] amounted to 213 ± 16 nm/s. Moreover, the efflux ratio at 2 h, 50 μmol/L in data set [3] came out at 0.8. Besides, the Papp at 2 h, 50 μmol/L in data set [3] (setting [5]) was determined as 380 ± 148 nm/s; in data set [3] (setting [6]), 290 ± 11 nm/s. The “formation of copper complex” value in data set [4] was “bind to copper and form complexes”.

`[Cu+2].[O-]c1cccc2cccnc12.[O-]c1cccc2cccnc12` [Cu [8-OHQ]2]: the “anti-proliferative effect of synthesized copper complex” value in the data set with breast cancer DCIS cells (unpublished work of the authors) was “comparable to their copper mixtures”.

In the case of `COc1cccc2cccnc12` [Compound 2, 8-methoxyquinoline], the “increase of intracellular copper level” value in data set [1] was “did not change the accumulation of intracellular copper”. For the same compound, in data set [2], the Papp at 0.5 hr, 50 µM came to 682 ± 109 nm/s. Also, the efflux ratio at 2 h, 50 μmol/L in data set [3] came to 0.6. Further, the apparent permeability (Papp) at 2 h, 50 μmol/L in data set [3] (setting [5]) was 483 ± 26 nm/s; in data set [3] (setting [6]), 299 ± 7 nm/s. In addition, in data set [4], the “formation of copper complex” value is reported as “could not form complexes with copper”.

On to `COc1c(I)cc(Cl)c2cccnc12` [Compound 5, 5-chloro-7-iodo-8-methoxyquinoline], for which the “increase of intracellular copper level” value in data set [1] is recorded as “did not change the accumulation of intracellular copper”. In data set [2], this compound gave a Papp at 0.5 hr, 50 µM of 779 ± 54 nm/s. The efflux ratio at 2 h, 50 μmol/L in data set [3] turned out to be 0.6. Also, the Papp at 2 h, 50 μmol/L in data set [3] (setting [5]) amounted to 215 ± 31 nm/s; in data set [3] (setting [6]), 125 ± 16 nm/s. Besides, in data set [4], the “formation of copper complex” value is “could not form complexes with copper”.

Take `Oc1c(I)cc(Cl)c2cccnc12` [Compound 4, 5-chloro-7-iodo-8-hydroxyquinoline, reference compound]: the “difference in ability to accumulate cellular copper versus inactive analogs” value in data set [1] was 40–50 fold. The “toxicity of compound alone” value is “some toxicity” with breast cancer DCIS cells and “much less or no toxicity” in the data set with breast cancer DCIS cells (listed as CQ). In data set [2], this compound showed a Papp at 0.5 hr, 50 µM of 334 ± 31 nm/s. For the same compound, in data set [3], the efflux ratio at 2 h, 50 μmol/L was determined as 0.7. Also, the apparent permeability coefficient (Papp) at 2 h, 50 μmol/L in data set [3] (setting [5]) amounted to 473 ± 61 nm/s; in data set [3] (setting [6]), 315 ± 22 nm/s. In addition, the “formation of copper complex” value in data set [4] was “bind to copper and form complexes”.

The values are drawn from paper PMC2814311 (Journal of biological inorganic chemistry : JBIC : a …, 2009).
